Measured values as given in ChEMBL document CHEMBL1150579, “Anti-lipid-peroxidative principles from Tournefortia sarmentosa” (J Nat Prod, 2002).

Assays:
[1] = Antioxidant activity against Cu2+-induced lipid peroxidation in human plasma LDL preincubated for 1 hr before Cu2+ challenge relative to probucol; assay type: functional, cell-free
Procedure, shortened: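 Same Cu2+-induced human LDL assay as above, with 1 h compound preincubation, 10 µM CuSO4 for 2 h at 37 °C, and conjugated dienes read at 232 nm. Probucol (10 µM, in 10% ethanol) was the positive control, with its potency set at 1.0. Relative potency = IC50(probucol)/IC50(compound).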

[2] = Antioxidant activity against Cu2+-induced lipid peroxidation in human plasma LDL preincubated for 1 hr before Cu2+ challenge; assay type: functional, cell-free
Procedure, shortened: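 LDL from fasting plasma of healthy adult men not taking vitamin supplements. LDL was preincubated with compound at 37 °C for 1 h. Oxidation was started with CuSO4 (final 10 µM) and run for 2 h at 37 °C, shaken at 120 rpm. Conjugated dienes in the supernatant were read at 232 nm. IC50 is the concentration giving 50% inhibition of diene formation, taken from concentration curves.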

IC50 [2] | SMILES | Activity [1]
2720 nM | O=C(/C=C/c1ccc(O)c2c1C=Cc1cc(O)c(O)cc1O2)O[C@H](Cc1ccc(O)c(O)c1)C(=O)O [ISOSALVIANOLIC ACID C] | 1.6
1000 nM | O=C(/C=C/c1ccc(O)c2c1[C@H](C(=O)O)[C@@H](c1ccc(O)c(O)c1)O2)O[C@H](Cc1ccc(O)c(O)c1)C(=O)O [LITHOSPERMIC ACID] | 4.3
4300 nM | CC(C)(Sc1cc(C(C)(C)C)c(O)c(C(C)(C)C)c1)Sc1cc(C(C)(C)C)c(O)c(C(C)(C)C)c1 [PROBUCOL] | –
1810 nM | O=C(/C=C/c1ccc(O)c(O)c1)O[C@H](Cc1ccc(O)c(O)c1)C(=O)O [ROSMARINIC ACID] | 2.2
590 nM | O=C(/C=C/c1ccc(O)c(O)c1/C=C/c1ccc(O)c(O)c1)O[C@H](Cc1ccc(O)c(O)c1)C(=O)O [SALVIANOLIC ACID A] | 7.3
5440 nM | O=C(O)/C=C/c1ccc(O)c(O)c1/C=C/c1ccc(O)c(O)c1 [SALVIANOLIC ACID F] | 0.8
4700 nM | O=Cc1ccc(O)c2oc(-c3ccc(O)c(O)c3)cc12 [TOURNEFOLAL] | 1.09
4810 nM | O=C(O)/C=C/c1ccc(O)c2oc(-c3ccc(O)c(O)c3)cc12 [TOURNEFOLIC ACID A] | 1.1
510 nM | CCOC(=O)/C=C/c1ccc(O)c2c1C=Cc1cc(O)c(O)cc1O2 [TOURNEFOLIC ACID B ETHYL ESTER] | 8.6
2320 nM | O=C(O)/C=C/c1ccc(O)c2c1C=Cc1cc(O)c(O)cc1O2 [TOURNEFOLIC ACID B] | 1.9
